# Assay results collected from several papers.
# Each line is one published result; the experiments were not run side by side.
# Target: Mitogen-activated protein kinase kinase kinase 5 (MAP3K5, Homo sapiens, UniProt Q99683)
# Sequence (Q99683 1-1374, as in one of the studies): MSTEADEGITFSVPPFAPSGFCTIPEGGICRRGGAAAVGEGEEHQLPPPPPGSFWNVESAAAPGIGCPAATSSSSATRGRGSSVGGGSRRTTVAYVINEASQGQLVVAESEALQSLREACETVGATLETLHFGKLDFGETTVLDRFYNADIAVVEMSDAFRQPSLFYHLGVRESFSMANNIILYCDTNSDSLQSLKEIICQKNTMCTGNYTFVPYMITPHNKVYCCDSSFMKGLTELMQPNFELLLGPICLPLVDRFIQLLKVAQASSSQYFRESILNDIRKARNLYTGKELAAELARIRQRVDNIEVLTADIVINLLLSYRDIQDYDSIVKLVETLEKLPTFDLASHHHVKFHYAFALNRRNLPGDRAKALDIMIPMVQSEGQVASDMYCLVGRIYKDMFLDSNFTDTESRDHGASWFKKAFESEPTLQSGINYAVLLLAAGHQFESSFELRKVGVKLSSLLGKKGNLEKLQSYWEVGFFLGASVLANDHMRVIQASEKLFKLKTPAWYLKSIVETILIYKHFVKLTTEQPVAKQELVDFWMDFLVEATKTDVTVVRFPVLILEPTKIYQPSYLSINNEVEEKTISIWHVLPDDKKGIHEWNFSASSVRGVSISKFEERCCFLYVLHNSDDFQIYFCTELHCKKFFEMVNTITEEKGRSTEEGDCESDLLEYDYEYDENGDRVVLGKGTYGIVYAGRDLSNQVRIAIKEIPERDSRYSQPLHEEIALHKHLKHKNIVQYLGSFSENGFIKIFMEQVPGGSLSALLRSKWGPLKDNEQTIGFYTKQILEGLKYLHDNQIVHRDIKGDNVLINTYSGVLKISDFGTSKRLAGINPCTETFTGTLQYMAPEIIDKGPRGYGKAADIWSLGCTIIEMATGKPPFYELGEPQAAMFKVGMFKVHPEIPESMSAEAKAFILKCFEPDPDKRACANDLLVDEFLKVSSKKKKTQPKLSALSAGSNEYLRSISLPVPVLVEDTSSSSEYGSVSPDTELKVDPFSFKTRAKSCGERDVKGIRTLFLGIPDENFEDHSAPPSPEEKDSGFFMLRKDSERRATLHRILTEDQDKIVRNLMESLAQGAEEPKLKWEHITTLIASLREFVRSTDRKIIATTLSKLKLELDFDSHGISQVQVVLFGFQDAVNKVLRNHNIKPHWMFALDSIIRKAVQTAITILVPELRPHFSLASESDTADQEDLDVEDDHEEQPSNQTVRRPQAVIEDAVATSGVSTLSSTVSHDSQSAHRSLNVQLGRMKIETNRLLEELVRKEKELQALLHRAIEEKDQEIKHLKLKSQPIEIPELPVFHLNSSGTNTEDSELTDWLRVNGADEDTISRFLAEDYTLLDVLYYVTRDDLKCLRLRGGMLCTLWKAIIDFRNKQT
effect on,technique,concentration,remaining binding,SMILES
cell-free assay,competition with immobilised ligand,1 µM,100%,C[C@@H]1CN(c2cc(-c3nn(C)c4ccc(OC5(C)CC5)cc34)ncn2)C[C@H](C)O1
binding,competition with immobilised ligand,1 µM,100%,O=C(c1ccc(Nc2ncc(Cl)c(-c3cc4ccccc4s3)n2)cc1)N1CCC(N2CCCC2)CC1
cell-free assay,competition with immobilised ligand,0.1 µM,84%,COCCOc1nc(-c2ccc(Cl)nc2)nc2c1CN(C(=O)c1ncn3ccccc13)CC2
binding,,1 µM,83%,F[C@@H]1CCN(c2nccc(-c3cnn4ncccc34)n2)C1
binding,competition with immobilised ligand,1 µM,100%,O=C(NCCCN1CCOCC1)c1ccc(Nc2nccc(-c3cc4ccccc4s3)n2)cc1
cell-free assay,competition with immobilised ligand,0.1 µM,97%,Cn1cc(Cl)c2c(Oc3c(F)cc(Nc4cc(Cl)nc(N)n4)cc3F)ccnc21
binding,competition with immobilised ligand,1 µM,100%,COc1cnc(Nc2cccc(S(N)(=O)=O)c2)nc1N1CCN(c2ccccc2)C(=O)C1
binding,,1 µM,100%,N[C@@H]1CCN(c2nccc(-c3cnn4ncccc34)n2)C1
cell-free assay,competition with immobilised ligand,0.1 µM,100%,C[C@H](c1ccnc(Nc2nc3ccc(-c4cc(N(C)C)ncn4)cc3[nH]2)c1)N1CCN(C(=O)CC(F)(F)F)CC1
binding,competition with immobilised ligand,1 µM,100%,Nc1ncc2c(n1)-c1c([nH]c3ccc(C#CC4CC4)cc13)CCCC2
binding,,1 µM,100%,CN(C)c1ncc(F)c(-c2cnn3ncccc23)n1
cell-free assay,competition with immobilised ligand,1 µM,97%,CCCOc1ccc([C@@H]2[C@@H](C(=O)O)[C@H](c3ccc4c(c3)OCO4)CN2CC(=O)Nc2c(CC)cccc2CC)cc1
binding,,1 µM,100%,COc1ccnn2ncc(-c3ccnc(N(C)C)n3)c12
binding,competition with immobilised ligand,1 µM,87%,O=C(NCC1CCOCC1)c1n[nH]cc1NC(=O)c1c(F)cccc1F
cell-free assay,competition with immobilised ligand,5 µM,100%,FC(F)(F)Oc1cccc(-c2cnc3ccc(-c4ccncc4)nn23)c1
binding,,1 µM,100%,Cc1cnn2ncc(-c3ccnc(N(C)C)n3)c2c1
binding,competition with immobilised ligand,1 µM,100%,C=CC(=O)N1CCC(C(=O)NCC(=O)N2CCN(c3nc(-c4cnc(N)nc4C(F)F)nc(N4CCOCC4)n3)CC2)CC1
cell-free assay,competition with immobilised ligand,0.1 µM,100%,Cc1cc(C)c(-n2ccn3nc(-c4cccnc4)cc23)cc1NC(=O)c1cc(C#N)cc(S(F)(F)(F)(F)F)c1
binding,,1 µM,100%,C[C@H]1CCN(c2nccc(-c3cnn4ncccc34)n2)C1
binding,competition with immobilised ligand,1 µM,100%,O=C(NCCCN1CCOCC1)c1ccc(Nc2ncc(Cl)c(-c3ccc(Cl)s3)n2)cc1
binding,competition with immobilised ligand,0.1 µM,95%,C[C@@H](c1ccc(-n2cnc3c(N)ncnc32)cc1)N1CCc2nn(C)c(Cc3ccccc3)c2C1=O
